Assay results reported in ChEMBL document CHEMBL2021842, “COMPARE analysis of the toxicity of an iminoquinone derivative of the imidazo[5,4-f]benzimidazoles with NAD(P)H:quinone oxidoreductase 1 (NQO1) activity and computational docking of quinones as NQO1 substrates” (Bioorg Med Chem, 2012).

Assays:
[1] = Cytotoxicity against human GM00637 cells assessed as reduction in mean cell viability after 72 hrs by MTT assay; type: cell-based; details: GM00637, 72 h
Outline: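 SV40-transformed normal skin fibroblasts (GM00637) in MEM Eagle–Earle BSS with 15% heat-inactivated FBS, 2 mM L-glutamine, 2× amino acids and vitamins. Seeded at 10,000 cells/well and left 24 h to adhere. Ethanol-delivered compound (1% final) for 72 h at 37 °C, 5% CO₂. MTT formazan in DMSO read at 550/690 nm. Viability relative to vehicle; IC₅₀ by nonlinear regression.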

[2] = system: HeLa; assay: Cytotoxicity against human HeLa cells assessed as reduction in mean cell viability after 72 hrs by MTT assay; type: functional, cell-based
Outline: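 HeLa-CCL-2 cells in DMEM with 10% heat-inactivated FBS, 2 mM L-glutamine and nonessential amino acids. Plated at 1000 cells/well with 24 h adherence. Treated in ethanol (1% final) for 72 h at 37 °C under 5% CO₂, with ethanol controls. Absorbance of DMSO-dissolved formazan at 550 nm, 690 nm reference. IC₅₀ by nonlinear regression of percent viability.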

[3] = system: DU-145; assay: Cytotoxicity against human DU145 cells assessed as reduction in mean cell viability after 72 hrs by MTT assay; type: functional, cell-based; details: DU-145, 72 h
Outline: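 DU-145 prostate cells in RPMI-1640 with 10% heat-inactivated FBS, penicillin–streptomycin and 2 mM L-glutamine. Seeded at 2000 cells/well and left 24 h to adhere. Compound added in ethanol (1% final) for 72 h at 37 °C, 5% CO₂, with ethanol-only controls. Formazan dissolved in DMSO and read at 550 nm (690 nm reference). IC₅₀ derived by nonlinear regression of viability versus vehicle.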

[4] = system: HL-60(TB); assay: Growth inhibition of human HL-60(TB) cells assessed as cell growth at 10 uM relative to untreated control; type: functional; details: read-out: Activity
Outline: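 NCI DTP NCI-60 screen, first stage: a single dose applied to 60 human tumour cell lines from nine tissue types. Output is reported as growth %.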

[5] = system: K562; assay: Growth inhibition of human K562 cells assessed as cell growth at 10 uM relative to untreated control; type: functional; details: read-out: Activity
Outline: (§1)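 NCI DTP 60-cell-line screen, first stage: a single 10 µM dose of compound given to the human tumour panel. Result reported as percent growth relative to control, on a mean growth graph.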

[6] = system: MOLT-4; assay: Growth inhibition of human MOLT4 cells assessed as cell growth at 10 uM relative to untreated control; type: functional; details: read-out: Activity
Outline: (§2)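 First stage of the NCI DTP 60 human tumour cell-line screen. Cells were exposed to a single dose of 10 µM. Output is reported as growth % relative to control.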

[7] = Growth inhibition of human […] cells assessed as cell growth at 10 uM relative to untreated control; type: functional; details: read-out: Activity; outline: as §2
[8] = system: SR; assay: Growth inhibition of human SR cells assessed as cell growth at 10 uM relative to untreated control; type: functional; details: read-out: Activity
Outline: (§3)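 This is the first stage of the NCI DTP 60-human-tumour-cell-line screen, covering nine tissue types. Cells receive a single dose of the test compound, and the output is reported as mean growth %.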

[9] = system: A549; assay: Growth inhibition of human A549 cells assessed as cell growth at 10 uM relative to untreated control; type: functional; details: read-out: Activity; outline: as §1
[10] = system: EKVX; assay: Growth inhibition of human EKVX cells assessed as cell growth at 10 uM relative to untreated control; type: functional; details: read-out: Activity; outline: as §1
[11] = system: HOP-62; assay: Growth inhibition of human HOP62 cells assessed as cell growth at 10 uM relative to untreated control; type: functional; details: read-out: Activity; outline: as §1
[12] = system: NCI-H23; assay: Growth inhibition of human NCI-H23 cells assessed as cell growth at 10 uM relative to untreated control; type: functional; details: read-out: Activity; outline: as §2
[13] = system: NCI-H322M; assay: Growth inhibition of human NCI-H322M cells assessed as cell growth at 10 uM relative to untreated control; type: functional; details: read-out: Activity; outline: as §2
[14] = system: NCI-H522; assay: Growth inhibition of human NCI-H522 cells assessed as cell growth at 10 uM relative to untreated control; type: functional; details: read-out: Activity; outline: as §2
[15] = system: COLO 205; assay: Growth inhibition of human COLO205 cells assessed as cell growth at 10 uM relative to untreated control; type: functional; details: read-out: Activity; outline: as §1
[16] = system: HCC 2998; assay: Growth inhibition of human HCC2998 cells assessed as cell growth at 10 uM relative to untreated control; type: functional; details: read-out: Activity; outline: as §1
[17] = system: HCT-116; assay: Growth inhibition of human HCT116 cells assessed as cell growth at 10 uM relative to untreated control; type: functional; details: read-out: Activity; outline: as §1
[18] = system: HT-29; assay: Growth inhibition of human HT-29 cells assessed as cell growth at 10 uM relative to untreated control; type: functional; details: read-out: Activity; outline: as §1
[19] = system: KM12; assay: Growth inhibition of human KM12 cells assessed as cell growth at 10 uM relative to untreated control; type: functional; details: read-out: Activity; outline: as §1
[20] = system: SW-620; assay: Growth inhibition of human SW620 cells assessed as cell growth at 10 uM relative to untreated control; type: functional; details: read-out: Activity; outline: as §3
[21] = system: SF-268; assay: Growth inhibition of human SF268 cells assessed as cell growth at 10 uM relative to untreated control; type: functional; details: read-out: Activity; outline: as §2
[22] = system: SNB-19; assay: Growth inhibition of human SNB19 cells assessed as cell growth at 10 uM relative to untreated control; type: functional; details: read-out: Activity; outline: as §3
[23] = system: SNB-75; assay: Growth inhibition of human SNB75 cells assessed as cell growth at 10 uM relative to untreated control; type: functional; details: read-out: Activity; outline: as §3
[24] = system: U-251; assay: Growth inhibition of human U251 cells assessed as cell growth at 10 uM relative to untreated control; type: functional; details: read-out: Activity; outline: as §3
[25] = system: SK-MEL-2; assay: Growth inhibition of human SK-MEL-2 cells assessed as cell growth at 10 uM relative to untreated control; type: functional; details: read-out: Activity; outline: as §2
[26] = system: OVCAR-3; assay: Growth inhibition of human OVCAR3 cells assessed as cell growth at 10 uM relative to untreated control; type: functional; details: read-out: Activity; outline: as §2
[27] = system: OVCAR-5; assay: Growth inhibition of human OVCAR5 cells assessed as cell growth at 10 uM relative to untreated control; type: functional; details: read-out: Activity; outline: as §2
[28] = system: SK-OV-3; assay: Growth inhibition of human SKOV3 cells assessed as cell growth at 10 uM relative to untreated control; type: functional; details: read-out: Activity; outline: as §2
[29] = system: RXF 393; assay: Growth inhibition of human RXF393 cells assessed as cell growth at 10 uM relative to untreated control; type: functional; details: read-out: Activity; outline: as §2
[30] = system: SN12C; assay: Growth inhibition of human SN12C cells assessed as cell growth at 10 uM relative to untreated control; type: functional; details: read-out: Activity; outline: as §3
[31] = system: TK-10; assay: Growth inhibition of human TK10 cells assessed as cell growth at 10 uM relative to untreated control; type: functional; details: read-out: Activity; outline: as §3
[32] = system: UO-31; assay: Growth inhibition of human UO31 cells assessed as cell growth at 10 uM relative to untreated control; type: functional; details: read-out: Activity; outline: as §3
[33] = system: PC-3; assay: Growth inhibition of human PC3 cells assessed as cell growth at 10 uM relative to untreated control; type: functional; details: read-out: Activity; outline: as §2
[34] = system: DU-145; assay: Growth inhibition of human DU145 cells assessed as cell growth at 10 uM relative to untreated control; type: functional; details: read-out: Activity; outline: as §1
[35] = system: MCF7; assay: Growth inhibition of human MCF7 cells assessed as cell growth at 10 uM relative to untreated control; type: functional; details: read-out: Activity; outline: as §2
[36] = system: NCI/ADR-RES; assay: Growth inhibition of human NCI/ADR-RES cells assessed as cell growth at 10 uM relative to untreated control; type: functional; details: read-out: Activity; outline: as §2
[37] = Growth inhibition of human Hs 578T cells assessed as cell growth at 10 uM relative to untreated control; type: functional; details: read-out: Activity; outline: as §1

SMILES	IC50 [1] [nM]	IC50 [2] [nM]	IC50 [3] [nM]	growth at 10 µM [4] [%]	growth at 10 µM [5] [%]	growth at 10 µM [6] [%]	growth at 10 µM [7] [%]	growth at 10 µM [8] [%]	growth at 10 µM [9] [%]	growth at 10 µM [10] [%]	growth at 10 µM [11] [%]	growth at 10 µM [12] [%]	growth at 10 µM [13] [%]	growth at 10 µM [14] [%]	growth at 10 µM [15] [%]	growth at 10 µM [16] [%]	growth at 10 µM [17] [%]	growth at 10 µM [18] [%]	growth at 10 µM [19] [%]	growth at 10 µM [20] [%]	also measured
N=C1c2nc3n(c2C(=O)c2nc4n(c21)CCCC4)CCCC3	3630	1550	300	96.3	81.4	85.4	82.2	69.5	-30.6	95.6	52.3	-70.4	27.7	10.5	-88.6	87.3	65.8	-13.7	66.7	23.7	growth at 10 µM [21]: 71.3%; growth at 10 µM [22]: 30%; growth at 10 µM [23]: -97%; growth at 10 µM [24]: 50.6%; growth at 10 µM [25]: 82.7%; growth at 10 µM [26]: 98.4%; growth at 10 µM [27]: -57.8%; growth at 10 µM [28]: 95%; growth at 10 µM [29]: 94.8%; growth at 10 µM [30]: -86.1%; growth at 10 µM [31]: 128%; growth at 10 µM [32]: 46.9%; growth at 10 µM [33]: 90.5%; growth at 10 µM [34]: -93.9%; growth at 10 µM [35]: -6.98%; growth at 10 µM [36]: 85.7%; growth at 10 µM [37]: -28.6%
O=C1c2nc3n(c2C(=O)c2nc4n(c21)CCCC4)CCCC3	> 5000	1670	1990	107	107	111	97.6	101	99.7	99.9	112	100	106	92.3	116	88.3	96.8	104	92.1	104	growth at 10 µM [21]: 92.3%; growth at 10 µM [22]: 98.6%; growth at 10 µM [23]: 97%; growth at 10 µM [24]: 97.5%; growth at 10 µM [25]: 108%; growth at 10 µM [26]: 97%; growth at 10 µM [27]: 110%; growth at 10 µM [28]: 102%; growth at 10 µM [29]: 107%; growth at 10 µM [30]: 99.6%; growth at 10 µM [31]: 100%; growth at 10 µM [32]: 90.9%; growth at 10 µM [33]: 102%; growth at 10 µM [34]: 101%; growth at 10 µM [35]: 101%; growth at 10 µM [36]: 103%; growth at 10 µM [37]: 102%
